Most compounds without a hit are left out; they make up all but 8.9% or so of the library.
Dynein transport: inhibitors of GR-EGFP nuclear translocation, primary screen, dynein cargo transport inhibitor project, imaging, high-content, 3617.4 mouse cells | 220,000 compounds, 0.47% hits | z-score, hits read low | AID 1381, 2008 | test concentration mostly 20 µM; stimulated with dexamethasone, 1 µM; active compounds read low;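 active means plate z-score of nuclear minus cytoplasmic receptor signal below a set negative limit, without overly bright fluorescence or cell loss, cut at about -3.5 in these data, passing the limit was not always enough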;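 further: z-score of nuclear minus cytoplasmic ring GR-EGFP intensity difference per well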
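Buffer or medium – tet-free medium with charcoal-stripped serum · Signal – automated 10x imaging of fixed Hoechst-stained cells · Also added – dexamethasone agonist, 1.0 µM final, for 30 min · Incubation – induction 48 h, compound 1 h, agonist 30 min · Read-out – GR-EGFP nuclear translocation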
L major viab: Leishmania major promastigote growth inhibition, primary screen; Leishmania major promastigotes, resazurin fluorescence viability; inhibition, % at 10 µM; 200,000 compounds, 9% hits; AID 1063, 2008; in the data active means inhibition above about 50%;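 further: promastigotes grown with compound for 44 hours at 28 °C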
HSV augment: enhancers of HSV replication in host cells, fold increase, host cell viability | HSV replication augmentation in cells | 220,000 compounds, 0.005% hits | AID 1956, 2009 | maximum fold increase; in the data active means maximum fold increase above about 1.5; tested in PC3 cells
MT stabilize HCS: microtubule stabilizers in HeLa cells, primary screen, imaging, high-content imaging; HeLa tubulin immunostaining HCS, 24 h; share of cells brighter than vehicle mean+2SD; AID 2205, 2009; 200,000 compounds, 0.83% hits; % tubulin-high responders, % at 10 µM;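 active means plate Z-score above 3 for both tubulin-high and condensed-nucleus cell shares, with cell loss under 80%, at 10 µM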;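 further: anti alpha tubulin signal scored within the nucleus-defined area of each cell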
b-catenin transl: modulators of beta-catenin nuclear translocation, primary screen, imaging, HeLa cells, immunofluorescence, high-content; AID 1665, 2009; nuclear translocation activity, % at 5 µM; 190,000 compounds, 0.3% hits;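 active means nuclear translocation activity above 50% at 5 µM, with a well cell count of 50 or more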;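 further: per-cell ratio of nuclear to cytoplasmic median beta-catenin stain intensity; plate controls were DMSO negative control for no effect and GSK-3 inhibitor IX positive control for full effect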
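System: HeLa cells, endogenous beta-catenin; compound dosing: 5 µM primary single dose, 0.1% DMSO, 0.02–20 µM confirmation series; incubation: 24 h compound exposure at 37°C, 5% CO2; signal: beta-catenin immunofluorescence imaging with DAPI; evaluation: % activation, nuclear-to-cytoplasmic median beta-catenin signal ratio per cell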
* = called active by the depositor.

CCOC(=O)C1=C(C)NC(C)=C(C(=O)OCC)C1C(=O)OCC(=O)c1ccc2c(c1)OCCO2 was read as Dynein transport 1.3, L major viab 65*, HSV augment inactive, MT stabilize HCS 3 and b-catenin transl -2.
`Cc1ccccc1OCCN1C(=O)c2ccccc2C1=O` gave Dynein transport -0.08, L major viab -8, MT stabilize HCS 3 and b-catenin transl -1.
For CCOc1ccc(Cl)cc1CN1CCOCC1 the results were Dynein transport -0.61, L major viab 4, HSV augment inactive, MT stabilize HCS 3 and b-catenin transl -2.
`Cn1c(=O)[nH]c(=O)c2c1nc(N1CCCC1)n2CCCSc1nc2ccccc2o1` gave Dynein transport -0.66, L major viab 13, HSV augment inactive and MT stabilize HCS 2.
Screening CCOC(=O)c1c(NC(=O)c2ccc(C)cc2)sc2c1CC(C)(C)OC2 returned Dynein transport -0.48, L major viab 61*, HSV augment inactive, MT stabilize HCS 1 and b-catenin transl -6.
CCOC(=O)c1ccc(-c2ccc(CO)o2)cc1 was read as Dynein transport -0.19, L major viab -7, HSV augment inactive, MT stabilize HCS 2 and b-catenin transl -1.
Screening Cn1c(Cc2cccs2)nnc1SCC(=O)N1CCCc2ccccc21 returned Dynein transport 1, L major viab -2, HSV augment inactive, MT stabilize HCS 4 and b-catenin transl -3.
For Cc1ccccc1OCC(O)CN1CCC(C)CC1 (centres undefined) the results were Dynein transport -0.045, L major viab 72*, HSV augment inactive, MT stabilize HCS 6 and b-catenin transl 1.
Screening CCC(=O)NC(NC(=S)Nc1ccccc1Br)C(Cl)(Cl)Cl (centres undefined) returned Dynein transport -0.52, L major viab 2, MT stabilize HCS 3 and b-catenin transl -2.
Screening Cc1nn(-c2ccccc2Cl)c(Cl)c1/C=N/Nc1nc2ccccc2s1 returned Dynein transport -0.54, L major viab 59*, HSV augment inactive, MT stabilize HCS 4 and b-catenin transl -2.
`Cc1cc(Oc2ccc3ccccc3c2)nc(SCC(=O)c2ccccc2)n1` gave Dynein transport -0.27, L major viab 93*, HSV augment inactive, MT stabilize HCS 2 and b-catenin transl 0.
`CC(COc1ccccc1)N1CCC(CO)(Cc2ccccc2)CC1` (centres undefined) gave Dynein transport -1.2, L major viab 60*, HSV augment inactive, MT stabilize HCS 3 and b-catenin transl -2.
CC1(C)CC(=O)C2=C(C1)NC1=C(C(=O)c3ccccc31)C2c1ccccc1 (centres undefined) was read as Dynein transport 0.19, L major viab 89*, HSV augment inactive, MT stabilize HCS 4 and b-catenin transl -1.
Screening CC(C)(C)C(=O)CC(=O)Nc1ccc(Cl)c(N)c1 returned Dynein transport -1.6, L major viab -7, HSV augment inactive, MT stabilize HCS 4 and b-catenin transl 4.
For CCCCCCNS(=O)(=O)c1ccc(Cl)s1 the results were Dynein transport -0.11, L major viab 1, HSV augment inactive and MT stabilize HCS 2.
Screening CCOC(=O)Cn1c2c(c(=N)c3ccccc31)CCC2 returned Dynein transport 0.043, L major viab 42, HSV augment inactive and MT stabilize HCS 4.
Screening Cc1cccc(C)c1NS(=O)(=O)c1ccc2c(c1)C(=O)c1ccccc1C2=O returned Dynein transport -0.27, L major viab 5, HSV augment inactive and MT stabilize HCS 2.
Screening CC/C(C)=N\NC(=O)CNC(=O)c1ccc(Cl)cc1Cl returned Dynein transport -0.43, L major viab -8, HSV augment inactive, MT stabilize HCS 2 and b-catenin transl 0.
`OCCNCCNCc1ccc(-c2ccccc2)cc1` gave Dynein transport -1.5, L major viab 100*, HSV augment inactive, MT stabilize HCS 7 and b-catenin transl 1.
Screening O=C(Nc1cccc(S(=O)(=O)C(F)F)c1)c1ccc(Cl)c(S(=O)(=O)N2CCOCC2)c1 returned Dynein transport 0.69, L major viab 9, HSV augment inactive, MT stabilize HCS 2 and b-catenin transl 1.
For COc1ccc(F)cc1C(=O)C1CCCN(Cc2c(C)n(C)n(-c3ccccc3)c2=O)C1 (centres undefined) the results were Dynein transport -0.75, L major viab -6, HSV augment inactive, MT stabilize HCS 2 and b-catenin transl -2.
`CCc1nc(SCC(=O)c2cccc([N+](=O)[O-])c2)n[nH]1` gave Dynein transport 0.72, L major viab 61*, HSV augment inactive and MT stabilize HCS 4.
O=C(NC1CCCCC1)c1ccc(S(=O)(=O)NCc2ccco2)cc1 was read as Dynein transport 1.8, L major viab 6, HSV augment inactive, MT stabilize HCS 5 and b-catenin transl -1.
O=C(NC(=S)NCC1CCCO1)c1ccc([N+](=O)[O-])cc1 (centres undefined) was read as Dynein transport 0.71, L major viab 52*, HSV augment inactive, MT stabilize HCS 2 and b-catenin transl -4.
CC1(c2ccc(OCC#N)cc2)C=C(c2ccc(OCC#N)cc2)n2nc(C(F)(F)F)nc2N1 (centres undefined) was read as Dynein transport -0.48, L major viab 97*, HSV augment inactive and MT stabilize HCS 4.
Cc1c(Cl)cnc(NC(=O)CSc2nnc3ccccn23)c1Cl was read as Dynein transport -0.08, L major viab -6, HSV augment inactive, MT stabilize HCS 2 and b-catenin transl 0.
Screening Cc1ccc(CN2CCN(Cc3cccc(-n4cccn4)c3)CC2CCO)cc1 (centres undefined) returned Dynein transport -0.027, L major viab 80*, HSV augment inactive, MT stabilize HCS 5 and b-catenin transl 1.
Screening COc1ccc(OC)c(C(=O)CSc2nc3ccccc3n2CC(=O)NC(C)(C)C)c1 returned Dynein transport 0.11, L major viab 61*, HSV augment inactive and MT stabilize HCS 2.
Screening CCC(CO)n1c(SCc2cc([N+](=O)[O-])cc3c2OCOC3)nc2ccccc2c1=O (centres undefined) returned Dynein transport -0.19, L major viab 81*, HSV augment inactive, MT stabilize HCS 2 and b-catenin transl -1.
`CSC(=S)N(C)C1CCS(=O)(=O)C1` (centres undefined) gave Dynein transport -0.17, L major viab 0, HSV augment inactive, MT stabilize HCS 2 and b-catenin transl 2.
